Measured values as given in ChEMBL document CHEMBL1782036, “Atovaquone derivatives as potent cytotoxic and apoptosis inducing agents” (Bioorg Med Chem Lett, 2009).

Key:
DU-145 [1] = test: Growth inhibition of human DU145 cells after 72 hrs by MTT assay; assay type: functional, cell-based; conditions: DU-145, 72 h
In short: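 Du145 human prostate carcinoma cells were screened by MTT cell-growth inhibition assay. IC50 values are means of three experiments.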

IMR-90 = test: Antiproliferative activity against human IMR90 cells after 72 hrs by MTT assay; assay type: cell-based; conditions: IMR-90, 72 h
A549 = test: Antiproliferative activity against human A549 cells after 72 hrs by MTT assay; assay type: functional, cell-based; conditions: A549, 72 h
HeLa = test: Antiproliferative activity against human HeLa cells after 72 hrs by MTT assay; assay type: functional, cell-based
HepG2 = test: Antiproliferative activity against human HepG2 cells after 72 hrs by MTT assay; assay type: functional, cell-based; conditions: HepG2, 72 h
HT-1080 = test: Antiproliferative activity against human HT1080 cells after 72 hrs by MTT assay; assay type: functional, cell-based; conditions: HT-1080, 72 h
HT-29 = test: Antiproliferative activity against human HT-29 cells after 72 hrs by MTT assay; assay type: functional, cell-based; conditions: HT-29, 72 h
KB = test: Antiproliferative activity against human KB cells after 72 hrs by MTT assay; assay type: functional, cell-based
[2] = Antiproliferative activity against human L78 cells after 72 hrs by MTT assay; assay type: functional, cell-based; conditions: L78, 72 h
MCF7 = test: Antiproliferative activity against human MCF7 cells after 72 hrs by MTT assay; assay type: functional, cell-based; conditions: MCF7, 72 h
MOLT-4 = test: Antiproliferative activity against human MOLT4 cells after 72 hrs by MTT assay; assay type: functional, cell-based; conditions: MOLT-4, 72 h
OS-RC-2 = test: Antiproliferative activity against human OS-RC2 cells after 72 hrs by MTT assay; assay type: functional, cell-based; conditions: OS-RC-2, 72 h
SGC-7901 = test: Antiproliferative activity against human SGC7901 cells after 72 hrs by MTT assay; assay type: functional, cell-based; conditions: SGC-7901, 72 h
U-251 = test: Antiproliferative activity against human U251 cells after 72 hrs by MTT assay; assay type: functional, cell-based; conditions: U-251, 72 h
DU-145 [3] = test: Induction of apoptosis in human DU145 cells at 5 uM assessed as live cell level after 72 hrs by AnnexinV conjugated 7- AAD staining by flow cytometry; assay type: functional
In short: (§1)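 Du145 cells were treated for 72 h and stained with Annexin V conjugate plus 7-AAD. Flow cytometry read PS externalization and membrane integrity, scoring cells as live (double negative), early apoptotic, or late apoptotic/necrotic (double positive). Untreated cells served as the control.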

DU-145 [4] = test: Induction of apoptosis in human DU145 cells at 5 uM assessed as early apoptosis level after 72 hrs by AnnexinV conjugated 7- AAD staining by flow cytometry; assay type: functional; in short: as §1
DU-145 [5] = test: Induction of apoptosis in human DU145 cells at 5 uM assessed as late apoptosis/ necrotic cells level after 72 hrs by AnnexinV conjugated 7- AAD staining by flow cytometry; assay type: functional; in short: as §1
DU-145 [6] = test: Induction of apoptosis in human DU145 cells at 5 uM assessed as dead cell level after 72 hrs by AnnexinV conjugated 7- AAD staining by flow cytometry; assay type: functional
In short: (§2)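 Du145 human prostate carcinoma cells exposed to compound for 72 h, then stained with Annexin V and 7-AAD and analysed by flow cytometry. Annexin V detects phosphatidylserine externalised to the outer membrane leaflet, and 7-AAD enters only membrane-compromised cells. Dead cells were those positive for both stains. Untreated cells served as control.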

DU-145 [7] = test: Induction of apoptosis in human DU145 cells at 10 uM assessed as live cell level after 72 hrs by AnnexinV conjugated 7- AAD staining by flow cytometry; assay type: functional; in short: as §1
DU-145 [8] = test: Induction of apoptosis in human DU145 cells at 10 uM assessed as early apoptosis level after 72 hrs by AnnexinV conjugated 7- AAD staining by flow cytometry; assay type: functional; in short: as §1
DU-145 [9] = test: Induction of apoptosis in human DU145 cells at 10 uM assessed as late apoptosis/ necrotic cells level after 72 hrs by AnnexinV conjugated 7- AAD staining by flow cytometry; assay type: functional; in short: as §1
DU-145 [10] = test: Induction of apoptosis in human DU145 cells at 10 uM assessed as dead cell level after 72 hrs by AnnexinV conjugated 7- AAD staining by flow cytometry; assay type: functional; in short: as §2

Question: With COc1ccccc1N1CCN(C2=CC(=O)c3ccccc3C2=O)CC1 as the molecule, how does the IC50 (DU-145 [1]) read?
Answer: 8 µM

Question: For COc1cc(N2CCN(C3=CC(=O)c4ccccc4C3=O)CC2)cc(OC)c1OC, which IC50 (DU-145 [1]) is on record?
Answer: 11.6 µM

Question: Which IC50 (DU-145 [1]) does the source give for COc1ccc(N2CCN(C3=CC(=O)c4ccccc4C3=O)CC2)cc1OC here?
Answer: 17.8 µM

Question: With O=C1C(N2CCN(c3ccccc3)CC2)=CC(=O)c2c(O)cccc21 as the molecule, how does the IC50 (DU-145 [1]) read?
Answer: 15.2 µM

Question: With O=C1C=C(N2CCN(c3ccccc3)CC2)C(=O)c2c(O)ccc(O)c21 as the molecule, how does the IC50 (DU-145 [1]) read?
Answer: 1.3 µM

Question: What about the IC50 (IMR-90) of the same molecule?
Answer: > 50 µM

Question: And the IC50 (A549)?
Answer: 1.7 µM

Question: And the IC50 (HeLa)?
Answer: 2.1 µM

Question: What about the IC50 (HepG2) of the same molecule?
Answer: 5.4 µM

Question: And the IC50 (HT-1080)?
Answer: 2.8 µM

Question: And the IC50 (HT-29)?
Answer: 2.6 µM

Question: What about the IC50 (KB) of the same molecule?
Answer: 1.4 µM

Question: What about the IC50 [2] of the same molecule?
Answer: 1.9 µM

Question: What about the IC50 (MCF7) of the same molecule?
Answer: 3 µM

Question: And the IC50 (MOLT-4)?
Answer: > 50 µM

Question: And the IC50 (OS-RC-2)?
Answer: 1.5 µM

Question: What about the IC50 (SGC-7901) of the same molecule?
Answer: 2.5 µM

Question: And the IC50 (U-251)?
Answer: 6.1 µM

Question: What about the Activity (DU-145 [3]) of the same molecule?
Answer: 7.48%

Question: What about the Activity (DU-145 [4]) of the same molecule?
Answer: 19.8%

Question: And the Activity (DU-145 [5])?
Answer: 71.34%

Question: What about the Activity (DU-145 [6]) of the same molecule?
Answer: 1.39%

Question: What about the Activity (DU-145 [7]) of the same molecule?
Answer: 0.95%

Question: What about the Activity (DU-145 [8]) of the same molecule?
Answer: 13.77%

Question: What about the Activity (DU-145 [9]) of the same molecule?
Answer: 84.76%

Question: What about the Activity (DU-145 [10]) of the same molecule?
Answer: 0.53%

Question: With COc1ccc(N2CCN(C3=CC(=O)c4ccccc4C3=O)CC2)cc1 as the molecule, how does the IC50 (DU-145 [1]) read?
Answer: 46.1 µM

Question: For COc1cc(OC)cc(N2CCN(C3=CC(=O)c4ccccc4C3=O)CC2)c1, which IC50 (DU-145 [1]) is on record?
Answer: 14.9 µM

Question: With O=C1C=C(N2CCC(c3ccccc3)CC2)C(=O)c2c(O)cccc21 as the molecule, how does the IC50 (DU-145 [1]) read?
Answer: 3 µM

Question: What about the IC50 (IMR-90) of the same molecule?
Answer: > 50 µM

Question: And the IC50 (A549)?
Answer: > 50 µM

Question: What about the IC50 (HeLa) of the same molecule?
Answer: 8.6 µM

Question: What about the IC50 (HepG2) of the same molecule?
Answer: 9.7 µM

Question: And the IC50 (HT-1080)?
Answer: 11.1 µM

Question: What about the IC50 (HT-29) of the same molecule?
Answer: 5.4 µM

Question: And the IC50 (KB)?
Answer: 2.2 µM

Question: And the IC50 [2]?
Answer: 13.4 µM

Question: And the IC50 (MCF7)?
Answer: 8.8 µM

Question: What about the IC50 (MOLT-4) of the same molecule?
Answer: 2.7 µM

Question: What about the IC50 (OS-RC-2) of the same molecule?
Answer: 0.7 µM

Question: And the IC50 (SGC-7901)?
Answer: 11.1 µM

Question: What about the IC50 (U-251) of the same molecule?
Answer: 10.8 µM

Question: And the Activity (DU-145 [3])?
Answer: 53.01%

Question: What about the Activity (DU-145 [4]) of the same molecule?
Answer: 3.87%

Question: What about the Activity (DU-145 [5]) of the same molecule?
Answer: 37.56%

Question: And the Activity (DU-145 [6])?
Answer: 5.57%

Question: What about the Activity (DU-145 [7]) of the same molecule?
Answer: 50.85%

Question: And the Activity (DU-145 [8])?
Answer: 3.17%

Question: And the Activity (DU-145 [9])?
Answer: 38.3%

Question: And the Activity (DU-145 [10])?
Answer: 7.68%

Question: With O=C1C=C(N2CCN(c3cccc(Cl)c3)CC2)C(=O)c2ccccc21 as the molecule, how does the IC50 (DU-145 [1]) read?
Answer: 8.3 µM

Question: Which IC50 (DU-145 [1]) does the source give for Cc1cccc(N2CCN(C3=CC(=O)c4ccccc4C3=O)CC2)c1 here?
Answer: 7.4 µM

Question: Which IC50 (DU-145 [1]) does the source give for Cc1ccc(N2CCN(C3=CC(=O)c4ccccc4C3=O)CC2)cc1 here?
Answer: 8.2 µM

Question: For O=C1C=C(N2CCN(c3ccc(Br)cc3)CC2)C(=O)c2ccccc21, which IC50 (DU-145 [1]) is on record?
Answer: > 50 µM

Question: What does the source list for Cc1ccccc1C1CCN(C2=CC(=O)c3cccc(O)c3C2=O)CC1?
Answer: IC50 (DU-145 [1]): 2.5 µM; IC50 (IMR-90): > 50 µM; IC50 (A549): 5.2 µM; IC50 (HeLa): 9.7 µM; IC50 (HepG2): 16.6 µM; IC50 (HT-1080): > 50 µM; IC50 (HT-29): 6.7 µM; IC50 (KB): 4.4 µM; IC50 [2]: 4.4 µM; IC50 (MCF7): 8.9 µM; IC50 (MOLT-4): > 50 µM; IC50 (OS-RC-2): 3.2 µM; IC50 (SGC-7901): 3.9 µM; IC50 (U-251): 30.4 µM; Activity (DU-145 [3]): 51.4%; Activity (DU-145 [4]): 10.31%; Activity (DU-145 [5]): 34.39%; Activity (DU-145 [6]): 3.9%; Activity (DU-145 [7]): 0.96%; Activity (DU-145 [8]): 14.31%; Activity (DU-145 [9]): 84.32%; Activity (DU-145 [10]): 0.42%

Question: Which IC50 (DU-145 [1]) does the source give for Cc1ccccc1C1CCN(C2=CC(=O)c3ccccc3C2=O)CC1 here?
Answer: 6.1 µM

Question: Which IC50 (DU-145 [1]) does the source give for O=C1C=C(N2CCN(c3ccc(F)cc3)CC2)C(=O)c2c(O)cccc21 here?
Answer: 8.4 µM
